Values after ≈ are worked out from the molar mass of the structure shown. One block for each compound: values may come before it.
Legend:
[1] = tested on: HepG2 cells; assay: Sulforhodamine B; assay type: cell-based; conditions: Homo sapiens, HepG2, 48 h
[2] = tested on: NDEA-induced HCC; assay: NDEA-induced HCC model: body weight, liver weight, tumor incidence; assay type: in vivo, Wistar albino rats
How it was run: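 NDEA-induced HCC in male Wistar albino rats (six weeks old, 80–120 g, n=8/group): 100 mg/kg i.p. weekly for 6 weeks. Then free or PLGA-nanoparticle test compound was given at 50 or 100 mg/kg orally, or 5-FU 10 mg/kg i.p., for 15 days; controls got 0.25% CMC 2 mL/kg. Body weight was taken on the first and last days as % gain. Livers were weighed; nodule number and % incidence were counted.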

[3] = tested on: NDEA-induced HCC; assay: NDEA-induced HCC model: oxidative stress parameters in liver tissue; assay type: in vivo, Wistar albino rats
How it was run: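 Rats were male Wistar albino (80–120 g, n=8/group) given NDEA 100 mg/kg i.p. weekly for 6 weeks. They then received free or PLGA-nanoparticle test compound at 50 or 100 mg/kg orally, or 5-FU 10 mg/kg i.p., for 15 days. Livers were excised, rinsed in ice-cold saline and stored at −80°C. CAT, SOD, GSH, protein carbonyl and TBARS were assayed in liver tissue.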

[4] = tested on: caspase-3 and -8; assay: NDEA-induced HCC model: ELISA of caspase-3 and -8 in liver; assay type: in vivo, Wistar albino rats; conditions: NDEA rats; 50 and 100 mg/kg orally for 15 days
[5] = In vivo oral pharmacokinetic study, plasma HPLC; parameters: species or system albino Wistar rats
How it was run: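 Albino Wistar rats received free or PLGA-nanoparticle test compound orally at 100 mg/kg. […] was mixed 1:1 with ACN, vortexed, spun, dried at 40°C and reconstituted in ACN. Assay was RP-C18 HPLC (ACN:H2O 9:1, 1 mL/min, 40°C, 230 nm); calibrants 0.01–50.0 µg/mL.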

[6] = tested on: NDEA-induced HCC; assay: NDEA-induced HCC model: histopathology; assay type: in vivo, Wistar albino rats; conditions: NDEA rats; 50 and 100 mg/kg orally for 15 days
[7] = tested on: NDEA-induced HCC; assay: NDEA-induced HCC model: catabolic by-products; assay type: in vivo, Wistar albino rats; conditions: NDEA rats; 50 and 100 mg/kg orally for 15 days
[8] = tested on: IL-2, IL-6, IL-10 and IL-1β; assay type: in vivo, Wistar albino rats; conditions: NDEA rats, ELISA; 50 and 100 mg/kg orally for 15 days
How it was run: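 Male Wistar albino rats (six weeks old, 80–120 g, n=8/group) got NDEA 100 mg/kg i.p. weekly for 6 weeks. Free or PLGA-nanoparticle test compound followed at 50 or 100 mg/kg orally for 15 days (5-FU 10 mg/kg i.p.; vehicle 0.25% CMC). Excised livers were rinsed in ice-cold saline and kept at −80°C. Hepatic IL-2, IL-6, IL-10 and IL-1β were measured by kit ELISA; mean ± SD.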

[9] = tested on: caspase-3 and -8 genes; assay: NDEA-induced HCC model: qRT-PCR of caspase-3 and -8 mRNA in liver tissue; assay type: in vivo, Wistar albino rats; conditions: NDEA rats, 50 and 100 mg/kg orally for 15 days
[10] = NDEA + 50 mg/kg orally for 15 days
[11] = NDEA + 100 mg/kg orally for 15 days
[12] = albino Wistar, rat, po, 100 mg/kg
[13] = oral 100 mg/kg, albino Wistar rats
[14] = NDEA + 5-FU 10 mg/kg i.p. for 15 days

GI50 [1]: 10 µg/mL (≈ 21.9 µM)
AUC [5, 12]: 134 µg·h/mL
AUC(0-inf) [5, 12]: 134 ± 35.7 µg·h/mL
Cmax [5, 12]: 10300 ± 450 ng/mL
MRT [5, 12]: 12.9 ± 1.35 h
Tmax [5, 12]: 4 h
half-life [5, 12]: 10.7 h
AUMC [5, 13]: 1,724.12 µg·h^2/mL
CL [5, 13]: 0.007 h
SMILES: C=C(C)[C@@H]1CC[C@]2(C(=O)O)CC[C@]3(C)[C@H](CC[C@@H]4[C@@]5(C)CC[C@H](O)C(C)(C)[C@@H]5CC[C@]43C)[C@@H]12 [B, Betulinic acid]
Final day body weight [2, 10]: 132.00 ± 4.25 g
Liver weight [2, 10]: 12.78 ± 0.73 g
Tumor incidence no [2, 10]: 19.00±0.97
Weight variation [2, 10]: 11.00 ± 1.82 g
Final day body weight [2, 11]: 130.00 ± 2.12 g
Liver weight [2, 11]: 12.03 ± 1.25 g
Tumor incidence no [2, 11]: 14.00±1.01
Weight variation [2, 11]: 12.00 ± 2.93 g
CAT [3, 10]: 5.75±0.27 nM of H2O2/min/µg of protein
GSH [3, 10]: 3.25±0.65 mM/mg of protein
ProC [3, 10]: 0.91±0.02 µM/µg of protein
SOD [3, 10]: 0.19±0.07 U/µg of protein
TBARS [3, 10]: 0.13±0.05 nM of MDA/mg of protein
CAT [3, 11]: 6.81±0.73 nM of H2O2/min/µg of protein
GSH [3, 11]: 3.50±0.32 mM/mg of protein
ProC [3, 11]: 0.76±0.02 µM/µg of protein
SOD [3, 11]: 0.21±0.05 U/µg of protein
TBARS [3, 11]: 0.11±0.04 nM of MDA/mg of protein
Caspase-3 and -8 levels in liver, ELISA (in words) [4]: ability to elevate the reduced levels of caspase-3 and -8
Histological changes in liver tissue, H&E (in words) [6]: marked improvement in gross microscopic appearance of hepatic tissue
Catabolic pigments bilirubin and biliverdin in liver tissue (in words) [7]: significant (p<0.001) normalization
Inflammatory cytokines IL-2, IL-6, IL-10, IL-1β (in words) [8]: decreased to a certain extent
Caspase-3 and -8 gene expression, qRT-PCR (in words) [9]: significantly elevated (p<0.001) the reduced levels of caspase-3 and -8

SMILES: O=c1[nH]cc(F)c(=O)[nH]1 [Batch 5-FU, 5-fluorouracil, reference compound]
Final day body weight [2, 14]: 125.00 ± 3.15 g
Liver weight [2, 14]: 10.43 ± 1.71 g
Tumor incidence no [2, 14]: 6.00±0.83
Weight variation [2, 14]: 10.00 ± 1.26 g
CAT [3, 14]: 8.41±0.68 nM of H2O2/min/µg of protein
GSH [3, 14]: 5.04±0.61 mM/mg of protein
ProC [3, 14]: 0.69±0.03 µM/µg of protein
SOD [3, 14]: 0.24±0.09 U/µg of protein
TBARS [3, 14]: 0.09±0.01 nM of MDA/mg of protein

Reference: PMC5818879 (International Journal of Nanomedicine, 2018)
